Measurements reported in ChEMBL document CHEMBL4196114 (ACS Med Chem Lett, 2018).

What was measured:
[1] = system: Leishmania tropica; test: Antileishmanial activity against Leishmania tropica MHOM/IT/2012/ISS3130 promastigotes after 72 hrs by MTT assay; type: functional, organism-based; conditions: MHOM/IT/2012/ISS3130, 72 h
Method in brief: (§1)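 Promastigotes grown in Schneider's medium with 10% FCS at 22 °C. Assay in RPMI with 10% FCS, 20 mM Hepes and 2 mM glutamine, 5×10⁶ parasites/mL, seven serial dilutions from DMSO stocks, 72 h at 22 °C. MTT added for 3 h, pellet lysed in SDS/DMF, A550 read against 650 nm reference. IC50 given as mean of separate duplicate experiments; amphotericin B as reference.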

[2] = system: Mus musculus; test: Toxicity in C57Bl/6 mouse assessed as effect on normal behavior at 300 mg/kg, po administered as single dose measured twice daily up to 30 days; type: organism-based; conditions: in vivo, 720 h
Method in brief: (§2)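 Healthy female C57Bl/6 mice, groups of four or five, received one oral dose. Compound was first dissolved in DMSO, then suspended in 0.5% hydroxyethylcellulose-0.1% Tween 80. Behaviour and appearance were checked twice daily for 30 days. A dose counted as tolerated if all mice survived 30 days with normal appearance and behaviour.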

[3] = system: Leishmania infantum; test: Antileishmanial activity against amastigote stage of Leishmania infantum infected in PMA-differentiated human THP1 cells assessed as inhibition of parasite growth at 0.5 uM after 72 hrs by Giemsa staining based light microscopy relative to control; type: functional; conditions: THP-1, 72 h
Method in brief: (§3)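 THP-1 cells at 5×10⁵ cells/mL differentiated with 0.1 μM PMA for 48 h, then infected with metacyclic L. infantum promastigotes (1:10 macrophage:parasite) for 24 h. Washed monolayers exposed to compound for 72 h, methanol-fixed and Giemsa-stained. Percent infected macrophages versus untreated scored by light microscopy, and IC50 derived. Single-concentration values are means of two or three experiments, IC50 of two.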

[4] = system: Leishmania infantum; test: Antileishmanial activity against Leishmania infantum MHOM/TN/1980/IPT-1 amastigotes infected in sc dosed Balb/c mouse assessed as reduction in liver parasite load administered for 4 to 5 days measured post last dose; type: functional, organism-based
Method in brief: (§4)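 Balb/c mice (18-20 g) inoculated via tail vein with 2×10⁶ semi-purified L. infantum IPT-1 amastigotes. Dosing p.o. (0.1% Tween/0.5% HEC in water, or water) or s.c. (sunflower oil, or water) for 4 or 5 consecutive days from day 9 post-infection.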

[5] = system: Leishmania infantum; test: Antileishmanial activity against Leishmania infantum MHOM/TN/1980/IPT-1 amastigotes infected in Balb/c mouse assessed as reduction in liver parasite load at 100 mg/kg, po administered for 4 days measured post last dose relative to control; type: functional; design: scale not given: the % may be the effect or the level left; method in brief: as §4
[6] = system: Leishmania infantum; test: Antileishmanial activity against Leishmania infantum MHOM/TN/80/IPT1 promastigotes after 72 hrs by MTT assay; type: functional, organism-based; conditions: MHOM/TN/80/IPT1, 72 h; method in brief: as §1
[7] = system: Mus musculus; test: Toxicity in C57Bl/6 mouse assessed as survival at 300 mg/kg, po administered as single dose measured twice daily up to 30 days; type: organism-based; conditions: in vivo, 720 h; method in brief: as §2
[8] = system: Leishmania infantum; test: Antileishmanial activity against Leishmania infantum MHOM/TN/1980/IPT-1 amastigotes infected in Balb/c mouse assessed as reduction in liver parasite load at 5 mg/kg, sc administered for 5 days measured post last dose relative to control; type: functional; design: scale not given: the % may be the effect or the level left
Method in brief: as §4, with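 “post-infection. On day 13 or 14, liver weight × amastigotes per liver cell gives relative load, expressed versus the untreated control group mean.” for “post-infection.”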

[9] = system: Leishmania infantum; test: Antileishmanial activity against Leishmania infantum MHOM/TN/1980/IPT-1 amastigotes infected in Balb/c mouse assessed as reduction in liver parasite load at 10 mg/kg, sc administered for 4 days measured post last dose relative to control; type: functional; design: scale not given: the % may be the effect or the level left
Method in brief: as §4, with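 “post-infection. On day 13 or 14, liver weight × amastigotes per liver cell gives relative load, expressed versus the untreated control group mean.” for “post-infection.”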

[10] = system: BMDM; test: Induction of reactive oxygen species production in IFNgamma-primed mouse BMDM measured after 24 hrs by H2DCFDA probe based assay; type: functional, cell-based
[11] = Selectivity index, ratio of IC50 for PMA-differentiated human THP1 cells to IC50 for Leishmania tropica MHOM/IT/2012/ISS3130 promastigotes; type: toxicity; conditions: read-out: Ratio IC50
[12] = system: Mus musculus; test: Toxicity in C57Bl/6 mouse assessed as effect on normal appearance at 300 mg/kg, po administered as single dose measured twice daily up to 30 days; type: organism-based; conditions: in vivo, 720 h; method in brief: as §2
[13] = Selectivity index, ratio of IC50 for PMA-differentiated human THP1 cells to IC50 for amastigote stage of Leishmania infantum infected in PMA-differentiated human THP1 cells; type: toxicity; conditions: read-out: Ratio IC50
[14] = system: Leishmania infantum; test: Antileishmanial activity against Leishmania infantum MHOM/TN/1980/IPT-1 amastigotes infected in po dosed Balb/c mouse assessed as reduction in liver parasite load administered for 4 to 5 days measured post last dose; type: functional, organism-based; method in brief: as §4
[15] = Selectivity index, ratio of IC50 for PMA-differentiated human THP1 cells to IC50 for Leishmania infantum MHOM/TN/80/IPT1 promastigotes; type: toxicity; conditions: read-out: Ratio IC50
[16] = system: THP-1; test: Cytotoxicity against PMA-differentiated human THP1 cells after 72 hrs by MTT assay; type: cell-based; conditions: THP-1, 72 h
Method in brief: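 THP-1 cells at 5×10⁵ cells/mL, differentiated with 0.1 μM PMA for 48 h, then exposed to serial dilutions for 72 h. Viability read by MTT; IC50 for growth inhibition. Duplicate experiments, mean reported.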

[17] = system: Leishmania infantum; test: Antileishmanial activity against Leishmania infantum MHOM/TN/1980/IPT-1 amastigotes infected in Balb/c mouse assessed as reduction in liver parasite load at 60 mg/kg, po administered for 4 days measured post last dose relative to control; type: functional; design: scale not given: the % may be the effect or the level left
Method in brief: as §4, with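 “post-infection. On day 13 or 14, liver weight × amastigotes per liver cell gives relative load, expressed versus the untreated control group mean.” for “post-infection.”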

[18] = system: Leishmania infantum; test: Antileishmanial activity against amastigote stage of Leishmania infantum infected in PMA-differentiated human THP1 cells assessed as inhibition of parasite growth after 72 hrs by Giemsa staining based light microscopy; type: functional, organism-based; conditions: THP-1, 72 h; method in brief: as §3
[19] = system: Mus musculus; test: Toxicity in Balb/c mouse infected with Leishmania infantum MHOM/TN/1980/IPT-1 amastigotes assessed as death at 100 mg/kg, administered for 4 days measured on day 10 to 12; type: organism-based; conditions: in vivo, 96 h
[20] = system: BMDM; test: Induction of nitric oxide production in IFNgamma-primed mouse BMDM measured after 24 hrs by Griess assay; type: functional, cell-based

**Q.** Which IC50 [1] does the source give for `Cl.Cl.Cl.Cl.Clc1ccc2c(NCCCN3CCN(CCCNCCC45CC6CC(CC(C6)C4)C5)CC3)ccnc2c1` here?
**A.** The IC50 was 0.51 µM.

**Q.** And the Activity [2]?
**A.** Its Activity is “Non-Toxic”.

**Q.** And the inhibition at 0.5 µM [3]?
**A.** Its inhibition at 0.5 µM is 72.2%.

**Q.** And the Activity [4]?
**A.** The Activity was “Dose-dependent effect”.

**Q.** What about the Activity [5] of the same molecule?
**A.** Its Activity is 100%.

**Q.** And the IC50 [6]?
**A.** Its IC50 is 0.52 µM.

**Q.** And the Activity [7]?
**A.** The Activity was “Non-Toxic”.

**Q.** What about the Activity [8] of the same molecule?
**A.** The Activity was 57%.

**Q.** What about the Activity [9] of the same molecule?
**A.** The Activity was 81%.

**Q.** What about the Activity [10] of the same molecule?
**A.** Its Activity is “Dose-dependent effect”.

**Q.** What about the selectivity ratio [11] of the same molecule?
**A.** The selectivity ratio was 2.

**Q.** And the Activity [12]?
**A.** The Activity was “Non-Toxic”.

**Q.** What about the selectivity ratio [13] of the same molecule?
**A.** The selectivity ratio was 3.22.

**Q.** What about the Activity [14] of the same molecule?
**A.** Its Activity is “Dose-dependent effect”.

**Q.** And the selectivity ratio [15]?
**A.** Its selectivity ratio is 1.9.

**Q.** What about the IC50 [16] of the same molecule?
**A.** The IC50 was 1 µM.

**Q.** And the Activity [17]?
**A.** The Activity was 96%.

**Q.** What about the IC50 [18] of the same molecule?
**A.** Its IC50 is 0.31 µM.

**Q.** And the Activity [19]?
**A.** The Activity was “Toxic”.

**Q.** What about the Activity [20] of the same molecule?
**A.** The Activity was “Dose-dependent effect”.
